These compounds were tested on Leishmania donovani (assay: Antileishmanial activity of compound against leishmania donovani was determined in luciferase assay).
Format: functional, organism-based
Method in brief: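 Transgenic Leishmania donovani promastigotes expressing firefly luciferase, 2×10^6 cell/mL, exposed to compound dilutions in 96-well plates at 26°C for 72 h; growth read by luciferase luminescence (Steady Glo). At least six concentrations, each in duplicate; mean values used for growth inhibition curves and IC50. Pentamidine and amphotericin B as standards.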

| Structure (SMILES) | IC50 [µM] |
| --- | --- |
| C[C@@H]1CC[C@H]2[C@@H](CCCc3ccc(S(C)(=O)=O)cc3)C(=O)O[C@@H]3O[C@@]4(C)CCC1[C@]32OO4 (stereo partly specified) | 53.8 |
| C[C@@H]1CC[C@H]2[C@@H](CCCc3ccccc3)C(=O)O[C@@H]3O[C@@]4(C)CCC1[C@]32OO4 (stereo partly specified) | 11.6 |
| C[C@@H]1CC[C@H]2[C@@H](CCCc3ccc(Cl)cc3)CO[C@@H]3O[C@@]4(C)CC[C@@H]1[C@]32OO4 | 4.9 |
| CCCC[C@@]12CCC3[C@H](C)CC[C@H]4CC(=O)O[C@H](O1)[C@@]34OO2 (stereo partly specified) | 258 |
| C[C@@H]1CC[C@H]2[C@H](CCCc3ccc(N(C)C)cc3)C(=O)O[C@@H]3O[C@@]4(C)CCC1[C@]32OO4 (stereo partly specified) | 88.3 |
| CC(C)CN1C(=O)C[C@@H]2CC[C@@H](C)[C@@H]3CC[C@@]4(C)OO[C@@]23[C@H]1O4 | 186 |
| C[C@@H]1CC[C@H]2[C@@H](CCCc3ccc(N(C)C)cc3)CO[C@@H]3O[C@@]4(C)CC[C@@H]1[C@]32OO4 | 36 |
| CC[C@@]12CC[C@H]3[C@H](C)CC[C@H]4CC(=O)O[C@H](O1)[C@]43OO2 | 177 |
| CC1(C)OO[C@]23CCCC[C@H]2C(C)(C)C(=O)O[C@@H]3O1 | 204 |
| CCOC(=O)CCC12CCC3[C@H](C)CC[C@H]4CC(=O)O[C@H](O1)[C@@]34OO2 (single isomer, unassigned) | 31 |
| CCCC[C@H]1C(=O)O[C@@H]2O[C@@]3(CCCCc4ccccc4)CCC4[C@H](C)CC[C@@H]1[C@]42OO3 (stereo partly specified) | 4.5 |
| CSc1ccc(CCC[C@H]2C(=O)O[C@@H]3O[C@@]4(C)CCC5[C@H](C)CC[C@@H]2[C@]53OO4)cc1 (stereo partly specified) | 1.4 |
| C[C@@H]1CC[C@H]2[C@@H](CCCc3cc(C(F)(F)F)cc(C(F)(F)F)c3)CO[C@@H]3O[C@@]4(C)CC[C@@H]1[C@]32OO4 | 0.3 |
| C[C@@H]1CC[C@H]2[C@@H](CCCc3ccc(C(F)(F)F)cc3)CO[C@@H]3O[C@@]4(C)CC[C@@H]1[C@]32OO4 | 1.8 |
| COc1ccc(CCC[C@H]2CO[C@@H]3O[C@@]4(C)CC[C@H]5[C@H](C)CC[C@@H]2[C@@]35OO4)cc1 | 17.4 |
| CCCC[C@H]1C(O)O[C@@H]2O[C@@]3(C)CC[C@H]4[C@H](C)CC[C@@H]1[C@@]24OO3 (stereo partly specified) | 383 |
| C[C@@H]1[C@H](O)[C@@H](C)/C=C/C=C/C=C/C=C/C=C/C=C/C=C/[C@H](O[C@@H]2O[C@H](C)[C@@H](O)[C@H](N)[C@@H]2O)C[C@@H]2O[C@](O)(C[C@@H](O)C[C@@H](O)[C@H](O)CC[C@@H](O)C[C@@H](O)CC(=O)O[C@H]1C)C[C@H](O)[C@H]2C(=O)O [AMPHOTERICIN B] | 0.01 |
| C[C@@H]1CC[C@H]2[C@@H](CCCc3cc(F)cc(F)c3)C(=O)O[C@@H]3O[C@@]4(C)CCC1[C@]32OO4 (stereo partly specified) | 49.7 |
| C[C@@H]1CC[C@H]2CCO[C@@H]3OC4(CCc5ccccc5)CC[C@@H]1[C@@]23OO4 (single isomer, unassigned) | 37.7 |
| C[C@@H]1CC[C@H]2[C@@H](CCCc3ccc(C(F)(F)F)cc3)C(O)O[C@@H]3O[C@@]4(C)CC[C@@H]1[C@]32OO4 (stereo partly specified) | 2.9 |
| C[C@@H]1CC[C@H]2CC(=O)O[C@@H]3O[C@@]4(C)CCC1[C@@]23OO4 (stereo partly specified) | 242 |

| Structure (SMILES) | IC50 [µM] |
| --- | --- |
| C[C@@H]1CC[C@H]2CCO[C@@H]3O[C@@]4(C)CC[C@@H]1[C@@]23OO4 | 49.2 |
| C[C@H]1[C@@H](O)O[C@@H]2O[C@@]3(C)CC[C@H]4[C@H](C)CC[C@@H]1[C@@]24OO3 [ARTENIMOL] | 70.3 |
| C[C@@H]1CC[C@H]2[C@@H](C)C(=O)O[C@@H]3OC(C)(C)OO[C@@]32[C@H]1C | 158 |
| C=CC[C@H]1C(=O)O[C@@H]2O[C@@]3(C)CCC4[C@H](C)CC[C@@H]1[C@]42OO3 (stereo partly specified) | 17.8 |
| C[C@@H]1CC[C@H]2CC(=O)N(Cc3ccc(Cl)cc3)[C@@H]3O[C@@]4(C)CC[C@@H]1[C@@]23OO4 | 25.5 |
| C[C@@H]1CC[C@H]2[C@@H](CCCc3ccc(Cl)cc3)C(=O)O[C@@H]3O[C@@]4(C)CCC1[C@]32OO4 (stereo partly specified) | 11.9 |
| N=C(N)c1ccc(OCCCCCOc2ccc(C(=N)N)cc2)cc1 [PENTAMIDINE] | 1.35 |
| C[C@@H]1CC[C@H]2[C@@H](C)C(=O)O[C@@H]3O[C@@]4(C)CC[C@@H]1[C@]32OO4 [ARTEMISININ] | 124 |
| C[C@@H]1CC[C@H]2CC(=O)N(Cc3ccccc3)[C@@H]3O[C@@]4(C)CC[C@@H]1[C@@]23OO4 | 56 |
| C[C@@H]1CC[C@H]2[C@@H](CCCC(F)(F)F)C(O)O[C@@H]3O[C@@]4(C)CC[C@@H]1[C@]32OO4 (stereo partly specified) | 26.3 |
| C[C@@H]1CC[C@H]2CC(O)O[C@@H]3O[C@@]4(C)CC[C@@H]1[C@@]23OO4 (stereo partly specified) | 44.4 |
| CCC[C@H]1C(=O)O[C@@H]2O[C@@]3(C)CCC4[C@H](C)CC[C@@H]1[C@]42OO3 (stereo partly specified) | 16.8 |
| CCCC[C@@]12CC[C@H]3[C@H](C)CC[C@H]4CCO[C@H](O1)[C@]43OO2 | 152 |
| CC(=O)O[C@@H]1O[C@@]2(C)CC[C@H]3[C@H](C)CCC[C@@]13OO2 | 148 |
| COc1ccc(CCC[C@H]2C(=O)O[C@@H]3O[C@@]4(C)CCC5[C@H](C)CC[C@@H]2[C@]53OO4)cc1 (stereo partly specified) | 12 |
| CCCCN1C(=O)C[C@@H]2CC[C@@H](C)[C@@H]3CC[C@@]4(C)OO[C@@]23[C@H]1O4 | 44.5 |
| CCOC1O[C@@H]2O[C@]3(C)CC[C@H]4[C@H](C)CC[C@@H]([C@H]1C)C24OO3 (stereo partly specified) | 44.8 |
| C[C@@H]1CC[C@H]2CC(=O)O[C@@H]3OC4(CCc5ccccc5)CC[C@@H]1[C@@]23OO4 (single isomer, unassigned) | 12.6 |
| CC[C@H]1C(=O)O[C@@H]2O[C@@]3(C)CCC4[C@H](C)CC[C@@H]1[C@]42OO3 (stereo partly specified) | 60.7 |
| C[C@@H]1CC[C@H]2CC(=O)O[C@@H]3O[C@@]4(CCCc5ccc(Cl)cc5)CCC1[C@@]23OO4 (stereo partly specified) | 11.1 |
| C[C@@H]1CC[C@H]2C(C)(C)C(=O)O[C@@H]3O[C@@]4(C)CCC1[C@]32OO4 (stereo partly specified) | 101 |

| Structure (SMILES) | IC50 [µM] |
| --- | --- |
| CCC[C@@]12CCC3[C@H](C)CC[C@H]4CC(=O)O[C@H](O1)[C@@]34OO2 (stereo partly specified) | 40.5 |
| C[C@@H]1CC[C@H]2[C@@H](CCc3ccccc3)C(=O)O[C@@H]3O[C@@]4(C)CCC1[C@]32OO4 (stereo partly specified) | 40.3 |
| C[C@@H]1CC[C@H]2[C@@H](CCCCc3ccccc3)C(=O)O[C@@H]3O[C@@]4(C)CCC1[C@]32OO4 (stereo partly specified) | 7.5 |
| CC(C)CCC[C@H]1C(=O)O[C@@H]2O[C@@]3(C)CCC4[C@H](C)CC[C@@H]1[C@]42OO3 (stereo partly specified) | 8.5 |
| C[C@@H]1CC[C@H]2[C@@H](CCCc3ccc(Cl)c(Cl)c3)CO[C@@H]3O[C@@]4(C)CC[C@@H]1[C@]32OO4 | 2.3 |
| C[C@@H]1CC[C@H]2[C@@H](CCCc3cccc(Cl)c3)CO[C@@H]3O[C@@]4(C)CC[C@@H]1[C@]32OO4 | 3.7 |
| C[C@@H]1CC[C@H]2[C@@H](CCCc3cc(F)cc(F)c3)CO[C@@H]3O[C@@]4(C)CC[C@@H]1[C@]32OO4 | 11 |
| C[C@@H]1CC[C@H]2[C@@H](CCCC(F)(F)F)C(=O)O[C@@H]3O[C@@]4(C)CCC1[C@]32OO4 (stereo partly specified) | 79.3 |
| C[C@@H]1CC[C@H]2[C@@H](C)CO[C@@H]3OC4(C)CC[C@@H]1[C@]32OO4 (single isomer, unassigned) [DEOXOARTEMISININ] | 46.6 |
| C[C@@H]1CC[C@H]2[C@@H](CCCc3cccc(F)c3)C(=O)O[C@@H]3O[C@@]4(C)CCC1[C@]32OO4 (stereo partly specified) | 3.7 |
| CCCC[C@H]1C(=O)O[C@@H]2O[C@@]3(CC)CCC4[C@H](C)CC[C@@H]1[C@]42OO3 (stereo partly specified) | 35.5 |
| CCC[C@@]12CC[C@H]3[C@H](C)CC[C@H]4CCO[C@H](O1)[C@]43OO2 | 70.8 |
| C[C@@H]1CC[C@H]2CC(=O)N(CCc3ccccc3)[C@@H]3O[C@@]4(C)CC[C@@H]1[C@@]23OO4 | 32.3 |
| C[C@@H]1CC[C@H]2[C@@H](CCCc3ccc(Cl)cc3)C(O)O[C@@H]3O[C@@]4(C)CC[C@@H]1[C@]32OO4 (stereo partly specified) | 4.7 |
| C[C@@H]1CC[C@H]2[C@@H](CCCc3cc(F)cc(F)c3)C(O)O[C@@H]3O[C@@]4(C)CC[C@@H]1[C@]32OO4 (stereo partly specified) | 33 |
| C[C@@H]1CC[C@H]2[C@@H](Cc3ccccc3)C(=O)O[C@@H]3O[C@@]4(C)CCC1[C@]32OO4 (stereo partly specified) | 15.3 |
| C[C@@H]1CC[C@H]2CC(=O)N(CC(=O)OC(C)(C)C)[C@@H]3O[C@@]4(C)CC[C@@H]1[C@@]23OO4 | 27.5 |
| C[C@@H]1CC[C@H]2[C@@H](CCCc3cccc(Cl)c3)C(O)O[C@@H]3O[C@@]4(C)CC[C@@H]1[C@]32OO4 (stereo partly specified) | 16.6 |
| CCCC[C@H]1C(=O)O[C@@H]2O[C@@]3(C)CCC4[C@H](C)CC[C@@H]1[C@]42OO3 (stereo partly specified) | 12.3 |

These compounds were tested on Plasmodium falciparum (assay: In vitro antimalarial activity against chloroquine-resistant Plasmodium falciparum W2 Indochina).
Format: functional, organism-based
Method in brief: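 Asynchronous P. falciparum cultures (2% hematocrit, 2% parasitemia) given compound dilutions in DMSO or RPMI-1640, incubated 48 h at 37°C under 90% N2/5% CO2/5% O2 in humidified chamber. Growth read as parasite lactate dehydrogenase activity with Malstat reagent. At least six concentrations, each in duplicate; medium and RBC controls on each plate.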

| Structure (SMILES) | IC50 [µM] |
| --- | --- |
| C[C@@H]1CC[C@H]2[C@@H](CCCc3ccc(S(C)(=O)=O)cc3)C(=O)O[C@@H]3O[C@@]4(C)CCC1[C@]32OO4 (stereo partly specified) | 0.02 |
| C[C@@H]1CC[C@H]2[C@@H](CCCc3ccccc3)C(=O)O[C@@H]3O[C@@]4(C)CCC1[C@]32OO4 (stereo partly specified) | 0.0013 |
| C[C@@H]1CC[C@H]2[C@@H](CCCc3ccc(N(C)C)cc3)CO[C@@H]3O[C@@]4(C)CC[C@@H]1[C@]32OO4 | 0.0143 |
| CSc1ccc(CCC[C@H]2C(=O)O[C@@H]3O[C@@]4(C)CCC5[C@H](C)CC[C@@H]2[C@]53OO4)cc1 (stereo partly specified) | 0.0508 |
| OC(c1cc(C(F)(F)F)nc2c(C(F)(F)F)cccc12)C1CCCCN1 (stereo unspecified) [MEFLOQUINE] | 0.195 |

The compounds below were run on Plasmodium falciparum (assay: In vitro antimalarial activity against chloroquine-sensitive Plasmodium falciparum D6 Sierra Leone).
Format: functional, organism-based

| Structure (SMILES) | IC50 [µM] |
| --- | --- |
| C[C@@H]1CC[C@H]2[C@@H](CCCc3ccc(S(C)(=O)=O)cc3)C(=O)O[C@@H]3O[C@@]4(C)CCC1[C@]32OO4 (stereo partly specified) | 0.0301 |
| C[C@@H]1CC[C@H]2[C@@H](CCCc3ccccc3)C(=O)O[C@@H]3O[C@@]4(C)CCC1[C@]32OO4 (stereo partly specified) | 0.0047 |
| C[C@@H]1CC[C@H]2[C@@H](CCCc3ccc(N(C)C)cc3)CO[C@@H]3O[C@@]4(C)CC[C@@H]1[C@]32OO4 | 0.0165 |
| CSc1ccc(CCC[C@H]2C(=O)O[C@@H]3O[C@@]4(C)CCC5[C@H](C)CC[C@@H]2[C@]53OO4)cc1 (stereo partly specified) | 0.0439 |
| OC(c1cc(C(F)(F)F)nc2c(C(F)(F)F)cccc12)C1CCCCN1 (stereo unspecified) [MEFLOQUINE] | 0.17 |
